Test results published in ChEMBL document CHEMBL1154167, “Discovery of azetidinyl ketolides for the treatment of susceptible and multidrug resistant community-acquired respiratory tract infections” (J Med Chem, 2009).
≈ marks a conversion by molar mass, not a printed value.

What was measured:
Streptococcus pneumoniae [1] = experiment: Antibacterial activity against multidrug-susceptible Streptococcus pneumoniae 1016 by NCCLS method; assay type: functional
Haemophilus influenzae [2] = experiment: Antibacterial activity against multidrug-susceptible Haemophilus influenzae 1325 by NCCLS method; assay type: functional
[3] = Metabolic stability in human liver microsomes assessed as hepatic extraction ratio at 1 uM; assay type: ADME, Microsome; conditions: read-out: ERH
How it was run: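 Human liver microsomes used to screen for metabolic clearance; the readout was the microsomal extraction ratio (ER).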

[4] = Metabolic stability in human liver cytosol assessed as compound turnover at 1 uM in presence of aldehyde oxidase inhibitor raloxifene; assay type: ADME
How it was run: (§1)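 Human liver cytosol incubations, used as a readout of aldehyde oxidase metabolism, run with and without the AO inhibitor raloxifene.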

Streptococcus pneumoniae [5] = experiment: Antibacterial activity against multidrug-resistant Streptococcus pneumoniae 1175 harboring mefA gene by NCCLS method; assay type: functional
Streptococcus pneumoniae [6] = experiment: Antibacterial activity against multidrug-resistant Streptococcus pneumoniae 1095 harboring ermB infected in po dosed mouse respiratory tract model assessed as survival administered 18 hrs postinfection BID for 2 days measured on day 10 postinfection; assay type: functional; conditions: Streptococcus pneumoniae, 1095, po; read-out: PD50
How it was run: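 Murine respiratory tract infection model using S. pneumoniae 1095 (erm). Compounds were given orally. The outcome was the 50% protective dose (PD50), reported as (mg/kg)/dose.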

Streptococcus pyogenes = experiment: Antibacterial activity against multidrug-resistant Streptococcus pyogenes 1079 harboring ermB gene by NCCLS method; assay type: functional
Haemophilus influenzae [7] = experiment: Antibacterial activity against multidrug-susceptible Haemophilus influenzae 1325 infected in po dosed Mongolian gerbil otitis media model assessed as reduction of bacterial infection administered 18 hrs postinfection TID for 2 days measured on day 4 postinfection; assay type: functional; conditions: Haemophilus influenzae, 1325, po
How it was run: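 Gerbil otitis media model infected with H. influenzae 1325; compounds given orally. Efficacy expressed as ED50 in (mg/kg)/dose.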

[8] = molecular target: Voltage-gated inwardly rectifying potassium channel KCNH2 (Homo sapiens, UniProt Q12809); experiment: Inhibition of human ERG by patch-clamp assay
Sequence of Voltage-gated inwardly rectifying potassium channel KCNH2 (Q12809 whole entry): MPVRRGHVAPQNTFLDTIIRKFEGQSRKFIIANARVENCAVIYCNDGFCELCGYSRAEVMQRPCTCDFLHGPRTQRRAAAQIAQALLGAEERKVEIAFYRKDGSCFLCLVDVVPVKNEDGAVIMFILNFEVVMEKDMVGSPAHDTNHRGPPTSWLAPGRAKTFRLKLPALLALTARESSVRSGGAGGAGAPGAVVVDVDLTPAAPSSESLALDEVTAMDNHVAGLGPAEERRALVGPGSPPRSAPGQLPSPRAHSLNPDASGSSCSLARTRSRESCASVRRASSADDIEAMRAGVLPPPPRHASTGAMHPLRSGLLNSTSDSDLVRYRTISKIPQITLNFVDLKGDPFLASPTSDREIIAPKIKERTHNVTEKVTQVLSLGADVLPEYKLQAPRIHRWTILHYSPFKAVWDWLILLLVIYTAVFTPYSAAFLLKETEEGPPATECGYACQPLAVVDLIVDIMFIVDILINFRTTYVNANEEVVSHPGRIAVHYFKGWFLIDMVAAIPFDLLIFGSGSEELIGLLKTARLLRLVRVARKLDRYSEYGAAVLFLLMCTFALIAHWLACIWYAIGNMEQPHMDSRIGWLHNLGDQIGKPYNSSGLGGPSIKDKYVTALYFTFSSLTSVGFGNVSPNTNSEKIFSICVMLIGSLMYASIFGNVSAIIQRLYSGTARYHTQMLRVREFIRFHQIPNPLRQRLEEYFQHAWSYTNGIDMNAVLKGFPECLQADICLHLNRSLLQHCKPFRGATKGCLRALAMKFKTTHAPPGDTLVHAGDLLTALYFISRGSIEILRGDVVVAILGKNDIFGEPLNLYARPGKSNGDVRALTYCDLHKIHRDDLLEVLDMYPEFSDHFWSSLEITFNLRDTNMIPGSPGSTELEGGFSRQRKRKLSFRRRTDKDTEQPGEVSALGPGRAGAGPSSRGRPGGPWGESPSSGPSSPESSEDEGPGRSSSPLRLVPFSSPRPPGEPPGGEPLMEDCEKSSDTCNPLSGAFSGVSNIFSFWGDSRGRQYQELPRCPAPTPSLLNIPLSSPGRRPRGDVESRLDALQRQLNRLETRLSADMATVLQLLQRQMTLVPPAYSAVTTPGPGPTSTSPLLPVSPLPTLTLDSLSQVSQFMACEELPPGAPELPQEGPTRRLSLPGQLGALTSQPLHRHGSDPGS

Streptococcus pneumoniae [9] = experiment: Antibacterial activity against multidrug-resistant Streptococcus pneumoniae 1095 harboring ermB gene by NCCLS method; assay type: functional
[10] = Metabolic stability in human liver cytosol assessed as compound turnover at 1 uM after 60 mins; assay type: ADME, tissue-based; conditions: 1 h; how it was run: as §1

Row | SMILES | MIC (Streptococcus pneumoniae [1]) [µg/mL] | MIC (Haemophilus influenzae [2]) [µg/mL] | hepatic extraction ratio at 1 µM [3] | half-life at 1 µM [4] [h] | MIC (Streptococcus pneumoniae [5]) [µg/mL] | ED50 (Streptococcus pneumoniae [6]) [mg/kg] | MIC (Streptococcus pyogenes) [µg/mL] | ED50 (Haemophilus influenzae [7]) [mg/kg] | IC50 [8] [µM] | MIC (Streptococcus pneumoniae [9]) [µg/mL] | Stability [10]
1 | CC[C@H]1OC(=O)[C@H](C)C(=O)[C@H](C)[C@@H](O[C@@H]2O[C@H](C)C[C@H](N(C)C)[C@H]2O)[C@](C)(OC)C[C@@H](C)C(=O)[C@H](C)[C@H]2N(CCCCn3cnc(-c4cccnc4)c3)C(=O)O[C@]12C [TELITHROMYCIN] | ≤ 0.06 | 4 (≈ 4.93 µM) | 0.7 | < 2 | ≤ 0.06 | 31.2 | 32 (≈ 39.4 µM) | 37.5 | 40 | ≤ 0.06 | Stable
2 | CC[C@H]1OC(=O)[C@H](C)C(=O)[C@H](C)[C@@H](O[C@@H]2O[C@H](C)C[C@H](N(C)C)[C@H]2O)[C@](C)(O)C[C@@H](C)C(=O)[C@H](C)[C@H]2N(C3CN(Cc4c(O)cnc5cccnc45)C3)C(=O)O[C@]12C | ≤ 0.06 | 4 (≈ 4.93 µM) | < 0.3 | < 2 | ≤ 0.06 | 26.8 | 0.5 (≈ 0.616 µM) | 53.6 | 67 | ≤ 0.06 | Stable
3 | CC[C@H]1OC(=O)[C@H](C)C(=O)[C@H](C)[C@@H](O[C@@H]2O[C@H](C)C[C@H](N(C)C)[C@H]2O)[C@](C)(O)C[C@@H](C)C(=O)[C@H](C)[C@H]2N(C3CN([C@H](C)c4ccnc5ncccc45)C3)C(=O)O[C@]12C | ≤ 0.06 | 4 (≈ 4.94 µM) | 0.3 | < 2 | 0.25 (≈ 0.309 µM) | 54.5 | 1 (≈ 1.23 µM) | 35.6 | 43 | ≤ 0.06 | Unstable
4 | CC[C@H]1OC(=O)[C@H](C)C(=O)[C@H](C)[C@@H](O[C@@H]2O[C@H](C)C[C@H](N(C)C)[C@H]2O)[C@](C)(O)C[C@@H](C)C(=O)[C@H](C)[C@H]2N(C3CN(Cc4cccc5nc[nH]c45)C3)C(=O)O[C@]12C | ≤ 0.06 | 8 (≈ 10.2 µM) | – | < 2 | 0.5 (≈ 0.638 µM) | – | 8 (≈ 10.2 µM) | – | – | 0.125 (≈ 0.159 µM) | –
5 | CC[C@H]1OC(=O)[C@H](C)C(=O)[C@H](C)[C@@H](O[C@@H]2O[C@H](C)C[C@H](N(C)C)[C@H]2O)[C@](C)(O)C[C@@H](C)C(=O)[C@H](C)[C@H]2N(C3CN(Cc4ccnc5ncccc45)C3)C(=O)O[C@]12C | ≤ 0.06 | 4 (≈ 5.03 µM) | 0.6 | < 2 | 0.12 (≈ 0.151 µM) | – | 1 (≈ 1.26 µM) | – | 80 | ≤ 0.06 | Unstable
6 | CC[C@H]1OC(=O)[C@H](C)[C@@H](O[C@H]2C[C@@](C)(OC)[C@@H](O)[C@H](C)O2)[C@H](C)[C@@H](O[C@@H]2O[C@H](C)C[C@H](N(C)C)[C@H]2O)[C@](C)(OC)C[C@@H](C)C(=O)[C@H](C)[C@@H](O)[C@]1(C)O [CLARITHROMYCIN] | ≤ 0.06 | 16 (≈ 21.4 µM) | – | < 2 | 16 (≈ 21.4 µM) | > 100 | > 64 | > 100 | – | > 64 | –
7 | CC[C@H]1OC(=O)[C@H](C)C(=O)[C@H](C)[C@@H](O[C@@H]2O[C@H](C)C[C@H](N(C)C)[C@H]2O)[C@](C)(O)C[C@@H](C)C(=O)[C@H](C)[C@H]2N(C3CN(Cc4c(O)cnc5ncccc45)C3)C(=O)O[C@]12C | ≤ 0.06 | 4 (≈ 4.93 µM) | < 0.3 | < 2 | ≤ 0.06 | – | 0.25 (≈ 0.308 µM) | – | 140 | ≤ 0.06 | Unstable
8 | CC[C@H]1OC(=O)[C@H](C)C(=O)[C@H](C)[C@@H](O[C@@H]2O[C@H](C)C[C@H](N(C)C)[C@H]2O)[C@](C)(O)C[C@@H](C)C(=O)[C@H](C)[C@H]2N(C3CN(Cc4ccnc5cccnc45)C3)C(=O)O[C@]12C | ≤ 0.06 | 8 (≈ 10.1 µM) | 0.7 | < 2 | ≤ 0.06 | – | 1 (≈ 1.26 µM) | – | 196 | ≤ 0.06 | Stable
9 | CC[C@H]1OC(=O)[C@H](C)C(=O)[C@H](C)[C@@H](O[C@@H]2O[C@H](C)C[C@H](N(C)C)[C@H]2O)[C@](C)(O)C[C@@H](C)C(=O)[C@H](C)[C@H]2N(C3CN(Cc4c(OC)cnc5ncccc45)C3)C(=O)O[C@]12C | ≤ 0.06 | 8 (≈ 9.69 µM) | 0.8 | < 2 | ≤ 0.06 | – | ≤ 0.06 | – | – | ≤ 0.06 | –
10 | CC[C@H]1OC(=O)[C@H](C)C(=O)[C@H](C)[C@@H](O[C@@H]2O[C@H](C)C[C@H](N(C)C)[C@H]2O)[C@](C)(O)C[C@@H](C)C(=O)[C@H](C)[C@H]2N(C3CN([C@@H](C)c4ccnc5ncccc45)C3)C(=O)O[C@]12C | ≤ 0.06 | 16 (≈ 19.8 µM) | – | < 2 | 0.25 (≈ 0.309 µM) | – | 16 (≈ 19.8 µM) | – | – | ≤ 0.06 | –
